Legend:
[1] = test system: Human immunodeficiency virus 1; assay: In vitro inhibitory concentration against HIV K101E and K103N mutant strain; format: functional, organism-based
Procedure, shortened: (§1)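 MT4 human T-lymphoblastoid cells, grown in RPMI 1640 with 10% fetal calf serum and antibiotics at 37 °C under 5% CO2. Mutant HIV-1 strains were added at 200 CCID50/well with 30 000 cells/well across a compound concentration range. After 5 days at 37 °C, viability was read by MTT colorimetry. EC50 is the concentration giving 50% infection relative to the drug-free control.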

[2] = test system: Human immunodeficiency virus 1; assay: In vitro inhibitory concentration against HIV F227C mutant strain; format: functional, organism-based; procedure, shortened: as §1
[3] = test system: Human immunodeficiency virus 1; assay: In vitro inhibitory concentration against HIV L100I and K103N mutant strain; format: functional, organism-based; procedure, shortened: as §1
[4] = test system: Human immunodeficiency virus 1; assay: Selective index value (ratio of CC50 to IC50 value)against HIV LAI cell line; format: functional
Procedure, shortened: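 Ratio of CC50 to IC50 against LAI. CC50 came from mock-infected MT4 cultures (30 000 cells/well) given the same compound concentration range, run in parallel with LAI-infected cultures (200 CCID50/well). Incubation was 5 days at 37 °C in 5% CO2, with MTT viability read-out.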

[5] = test system: Human immunodeficiency virus 1; assay: In vitro inhibitory concentration against HIV E138K mutant strain; format: functional, organism-based; procedure, shortened: as §1
[6] = test system: Human immunodeficiency virus 1; assay: In vitro inhibitory concentration against HIV G190A mutant strain; format: functional, organism-based; procedure, shortened: as §1
[7] = test system: Human immunodeficiency virus 1; assay: In vitro inhibitory concentration against HIV K101E mutant strain; format: functional, organism-based; procedure, shortened: as §1
[8] = test system: Human immunodeficiency virus 1; assay: In vitro inhibitory concentration against HIV LAI cell line; format: functional, organism-based; details: Human immunodeficiency virus 1, LAI
Procedure, shortened: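 HIV-1 LAI was added at 200 CCID50/well to MT4 human T-lymphoblastoid cells (30 000 cells/well) across a concentration range of compound. Cells were grown in RPMI 1640 with 10% fetal calf serum and antibiotics. After 5 days at 37 °C in 5% CO2, cell viability was read by MTT colorimetry. EC50 was the concentration giving 50% infection versus the drug-free control.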

[9] = test system: Human immunodeficiency virus 1; assay: In vitro inhibitory concentration against HIV V179E mutant strain; format: functional, organism-based; procedure, shortened: as §1
[10] = test system: Human immunodeficiency virus 1; assay: In vitro inhibitory concentration against HIV Y188L mutant strain; format: functional, organism-based; procedure, shortened: as §1
[11] = test system: Human immunodeficiency virus 1; assay: In vitro inhibitory concentration against HIV G190S mutant strain; format: functional, organism-based; procedure, shortened: as §1
[12] = test system: Human immunodeficiency virus 1; assay: In vitro inhibitory concentration against HIV K103N mutant strain; format: functional, organism-based; procedure, shortened: as §1
[13] = test system: Human immunodeficiency virus 1; assay: In vitro inhibitory concentration against HIV F227L and V106A mutant strain; format: functional, organism-based; procedure, shortened: as §1
[14] = test system: Human immunodeficiency virus 1; assay: In vitro inhibitory concentration value against HIV K103N and Y181C mutant strain; format: functional, organism-based; procedure, shortened: as §1
[15] = test system: Human immunodeficiency virus 1; assay: In vitro inhibitory concentration against HIV-1 Y181C mutant strain; format: functional, organism-based; procedure, shortened: as §1
[16] = test system: Human immunodeficiency virus 1; assay: In vitro inhibitory concentration against HIV L100I mutant strain; format: functional, organism-based; procedure, shortened: as §1
[17] = test system: Human immunodeficiency virus 1; assay: In vitro inhibitory concentration against HIV V106A mutant strain; format: functional, organism-based; procedure, shortened: as §1

| SMILES | IC50 [1] [nM] | IC50 [2] [nM] | IC50 [3] [nM] | SI [4] | IC50 [5] [nM] | IC50 [6] [nM] | IC50 [7] [nM] | IC50 [8] [nM] | IC50 [9] [nM] | IC50 [10] [nM] | IC50 [11] [nM] | IC50 [12] [nM] | IC50 [13] [nM] | IC50 [14] [nM] | IC50 [15] [nM] | IC50 [16] [nM] | IC50 [17] [nM] |
| --- | --- | --- | --- | --- | --- | --- | --- | --- | --- | --- | --- | --- | --- | --- | --- | --- | --- |
| CCc1c(C)[nH]c(=O)c(N(C)CCOC)c1Cc1cccc(C)c1 | 100 | 790 | 794 | 10000 | 8 | 100 | 16 | 1 | 4 | 398 | 39 | 79 | 3980 | 10000 | 794 | 6 | 63 |
| CCc1c(C)[nH]c(=O)c(N(C)CC)c1Cc1cc(C)cc(C)c1 | 139 | 1120 | 598 | 3980 | 63 | 63 | 79 | 8 | 32 | 1260 | 316 | 79 | – | 3120 | 316 | 63 | 316 |
| CCc1c(C)[nH]c(=O)c(N(C)CC)c1Cc1cccc(/C=C/C#N)c1 | 158 | 794 | 200 | 10000 | 6 | 10 | 6 | 1 | 2 | 251 | 125 | 6 | 3160 | 199 | 32 | 10 | 8 |
| COCCCc1c(C)nc(O)c(N(C)C)c1C(=O)c1cccc(C)c1 | 158 | 631 | 63 | 1260 | 20 | 16 | 32 | 8 | 8 | 158 | 32 | 126 | 40 | 200 | 160 | 20 | 40 |
| CCc1c(C)[nH]c(=O)c(N(C)C)c1Cc1cc(C)cc(C)c1 | – | – | – | 12600 | – | 63 | 16 | – | – | 251 | – | 32 | – | 794 | 100 | 50 | 40 |
| CCc1c(C)[nH]c(=O)c(N(C)C)c1C(=O)c1cc(C)cc(C)c1 | 13 | 631 | 40 | 2510 | 5 | 13 | 8 | – | 2 | 158 | 4 | 10 | 398 | 158 | 63 | 6 | 6 |
| CCc1c(C)nc(O)c(N(C)CCOC)c1C(=O)c1cccc(C)c1 | 15 | 224 | 17 | 79400 | 3 | 3 | 3 | 1 | 1 | 1260 | 3 | 20 | 251 | 2810 | 631 | 8 | – |
| O=C1Nc2ccc(Cl)cc2[C@@](C#CC2CC2)(C(F)(F)F)O1 [EFAVIRENZ] | – | – | 10000 | – | 2 | 10 | 6 | – | 5 | – | 251 | – | 25 | – | – | 40 | 40 |
